Data as given in ChEMBL document CHEMBL3286113, “New potent antibacterial oxazolidinone (MRX-I) with an improved class safety profile” (J Med Chem, 2014).
Converted amounts (≈) assume the structure as drawn.

Columns and labels:
[1] = tested on: Staphylococcus aureus; experiment: Antibacterial activity against Staphylococcus aureus; type: functional
[2] = tested on: Rattus norvegicus; experiment: Toxicity in female rat assessed as effect on mean corpuscular hemoglobin level at 100 mg/kg/day, po bid administered for 4 weeks (reference value: 19.5 pg); type: organism-based; design: route oral; conditions: in vivo, 672 h
[3] = tested on: Streptococcus sanguinis; experiment: Antibacterial activity against Streptococcus sanguinis; type: functional
[4] = tested on: Staphylococcus aureus; experiment: Antibacterial activity against methicillin-sensitive Staphylococcus aureus ATCC 29213 in po dosed mouse systemic infection model; type: functional; conditions: ATCC 29213, po
[5] = tested on: Staphylococcus aureus; experiment: Antibacterial activity against Staphylococcus aureus in po dosed mouse septicemia model; type: functional
[6] = tested on: Streptococcus pyogenes; experiment: Antibacterial activity against Streptococcus pyogenes isolate 556; type: functional
[7] = tested on: Rattus norvegicus; experiment: Toxicity in female rat assessed as effect on WBC count at 100 mg/kg/day, po bid administered for 4 weeks (reference value: 3.66 x 10^9/L); type: organism-based; design: route oral; conditions: in vivo, 672 h
[8] = tested on: Streptococcus pyogenes; experiment: Antibacterial activity against Streptococcus pyogenes isolate 556 in po dosed mouse systemic infection model; type: functional; conditions: isolate 556, po
[9] = tested on: Enterococcus faecalis; experiment: Antibacterial activity against vancomycin-resistant Enterococcus faecalis isolate EFL 4041 in po dosed mouse systemic infection model; type: functional; conditions: isolate EFL 4041, po
[10] = tested on: Enterococcus faecium; experiment: Bacteriostatic activity against vancomycin-resistant Enterococcus faecium; type: functional
[11] = tested on: Enterococcus faecalis; experiment: Bacteriostatic activity against vancomycin-sensitive Enterococcus faecalis; type: functional
[12] = tested on: Streptococcus pneumoniae; experiment: Bactericidal activity against penicillin-resistant Streptococcus pneumoniae; type: functional
[13] = tested on: Streptococcus pneumoniae; experiment: Antibacterial activity against penicillin intermediate-sensitive Streptococcus pneumoniae ATCC 49619 clinical isolate in po dosed mouse systemic infection model; type: functional; conditions: ATCC 49619, po
[14] = tested on: Rattus norvegicus; experiment: Toxicity in female rat assessed as effect on RBC count at 100 mg/kg/day, po bid administered for 4 weeks (reference value: 7.28 x 10^12/L); type: organism-based; design: route oral; conditions: in vivo, 672 h
[15] = tested on: Rattus norvegicus; experiment: Toxicity in female rat assessed as effect on hemoglobin level at 100 mg/kg/day, po bid administered for 4 weeks (reference value: 141.8 g/L); type: organism-based; design: route oral; conditions: in vivo, 672 h
[16] = tested on: Rattus norvegicus; experiment: Toxicity in female rat assessed as effect on reticulocyte count at 100 mg/kg/day, po bid administered for 4 weeks (reference value: 1.48%); type: organism-based; design: route oral; conditions: in vivo, 672 h
[17] = tested on: Streptococcus pneumoniae; experiment: Antibacterial activity against penicillin-resistant Streptococcus pneumoniae isolate 0613 in po dosed mouse systemic infection model; type: functional; conditions: isolate 0613, po
[18] = tested on: Rattus norvegicus; experiment: Toxicity in female rat assessed as effect on lymphocyte count at 100 mg/kg/day, po bid administered for 4 weeks (reference value: 74.8%); type: organism-based; design: route oral; conditions: in vivo, 672 h
[19] = tested on: Enterococcus; experiment: Bacteriostatic activity against vancomycin-sensitive Enterococcus; type: functional
[20] = tested on: Streptococcus dysgalactiae subsp. equisimilis; experiment: Antibacterial activity against Streptococcus equisimilis; type: functional
[21] = tested on: Staphylococcus aureus; experiment: Antibacterial activity against methicillin-sensitive Staphylococcus aureus ATCC 29213; type: functional
[22] = tested on: Staphylococcus epidermidis; experiment: Antibacterial activity against methicillin-resistant Staphylococcus epidermidis; type: functional
[23] = tested on: Staphylococcus haemolyticus; experiment: Antibacterial activity against Staphylococcus haemolyticus; type: functional
[24] = tested on: Streptococcus agalactiae; experiment: Antibacterial activity against Streptococcus agalactiae; type: functional
[25] = tested on: Streptococcus constellatus; experiment: Antibacterial activity against Streptococcus constellatus; type: functional
[26] = tested on: Staphylococcus; experiment: Antibacterial activity against beta-lactamase-negative Staphylococcus; type: functional
[27] = tested on: Enterococcus faecalis; experiment: Antibacterial activity against vancomycin-sensitive/high-level gentamycin-resistant Enterococcus faecalis isolate HH22 in po dosed mouse systemic infection model; type: functional; conditions: EnGen0297, po
[28] = tested on: Streptococcus pneumoniae; experiment: Antibacterial activity against penicillin-sensitive Streptococcus pneumoniae isolate 0806 in po dosed mouse systemic infection model; type: functional; conditions: isolate 0806, po
[29] = tested on: Staphylococcus epidermidis; experiment: Antibacterial activity against methicillin-sensitive Staphylococcus epidermidis; type: functional
[30] = tested on: Streptococcus pyogenes; experiment: Antibacterial activity against Streptococcus pyogenes; type: functional
[31] = target: T1, Amine oxidase [flavin-containing] A (Homo sapiens, UniProt P21397); experiment: Inhibition of MAO-A (unknown origin) using tyramine as substrate after 30 to 60 mins by fluorescence plate reader analysis
T1 sequence (P21397 whole entry): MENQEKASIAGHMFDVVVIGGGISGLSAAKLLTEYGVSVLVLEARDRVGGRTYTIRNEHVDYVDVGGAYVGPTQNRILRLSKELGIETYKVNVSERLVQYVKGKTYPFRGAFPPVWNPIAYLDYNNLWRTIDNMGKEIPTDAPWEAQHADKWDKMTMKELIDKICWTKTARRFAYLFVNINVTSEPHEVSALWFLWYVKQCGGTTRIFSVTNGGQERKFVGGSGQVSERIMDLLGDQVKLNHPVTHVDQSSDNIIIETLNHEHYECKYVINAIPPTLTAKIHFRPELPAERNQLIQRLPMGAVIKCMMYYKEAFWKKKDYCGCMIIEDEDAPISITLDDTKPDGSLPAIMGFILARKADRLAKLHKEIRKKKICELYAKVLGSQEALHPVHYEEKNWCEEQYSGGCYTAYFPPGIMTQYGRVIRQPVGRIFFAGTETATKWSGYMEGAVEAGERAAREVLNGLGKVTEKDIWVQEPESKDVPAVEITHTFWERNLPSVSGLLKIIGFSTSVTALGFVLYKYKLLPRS

[32] = tested on: Staphylococcus aureus; experiment: Antibacterial activity against linezolid-resistant Staphylococcus aureus isolate 4184; type: functional
[33] = tested on: Staphylococcus saprophyticus; experiment: Antibacterial activity against Staphylococcus saprophyticus; type: functional
[34] = tested on: Staphylococcus; experiment: Antibacterial activity against coagulase-negative Staphylococcus; type: functional
[35] = tested on: Rattus norvegicus; experiment: Toxicity in female rat assessed as effect on hematocrit level at 100 mg/kg/day, po bid administered for 4 weeks (reference value: 39.08%); type: organism-based; design: route oral; conditions: in vivo, 672 h
[36] = tested on: Staphylococcus aureus; experiment: Antibacterial activity against methicillin-sensitive Staphylococcus aureus isolate 15 in po dosed mouse systemic infection model; type: functional; conditions: isolate 15, po
[37] = tested on: Streptococcus pneumoniae; experiment: Bactericidal activity against penicillin-sensitive Streptococcus pneumoniae; type: functional
[38] = tested on: Staphylococcus aureus; experiment: Antibacterial activity against methicillin-resistant Staphylococcus aureus isolate 0605 in po dosed mouse systemic infection model; type: functional; conditions: isolate 0605, po
[39] = Myelosuppression activity against human CD34-positive blood stem/progenitor cells assessed as growth inhibition after 9 to 10 days by CellTiter-Glo luminescent assay
[40] = tested on: Streptococcus mitis; experiment: Antibacterial activity against Streptococcus mitis; type: functional
[41] = tested on: Staphylococcus aureus; experiment: Antibacterial activity against methicillin-resistant Staphylococcus aureus isolate 0612 in po dosed mouse systemic infection model; type: functional; conditions: isolate 0612, po
[42] = tested on: Rattus norvegicus; experiment: Toxicity in female rat assessed as effect on platelet count at 100 mg/kg/day, po bid administered for 4 weeks (reference value: 654.6 x 10^9/L); type: organism-based; design: route oral; conditions: in vivo, 672 h
[43] = tested on: Rattus norvegicus; experiment: Toxicity in female rat assessed as effect on neutrophil count at 100 mg/kg/day, po bid administered for 4 weeks (reference value: 22.4%); type: organism-based; design: route oral; conditions: in vivo, 672 h
[44] = tested on: Enterococcus faecalis; experiment: Antibacterial activity against vancomycin-sensitive Enterococcus faecalis ATCC 29212 in po dosed mouse systemic infection model; type: functional; conditions: ATCC 29212, po
[45] = tested on: Staphylococcus aureus; experiment: Antibacterial activity against Staphylococcus aureus by agar dilution method; type: functional
Summary of the method: (§1)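 MIC determined by agar dilution across S. aureus/MRSA isolates; MIC90 is the concentration inhibiting 90% of strains tested.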

[46] = tested on: Staphylococcus aureus; experiment: Antibacterial activity against methicillin-resistant Staphylococcus aureus by broth microdilution method; type: functional
Summary of the method: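 MIC determined against methicillin-resistant S. aureus strain SAU1009.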

[47] = tested on: Streptococcus pneumoniae; experiment: Bactericidal activity against penicillin intermediate-sensitive Streptococcus pneumoniae; type: functional
[48] = tested on: Staphylococcus aureus; experiment: Antibacterial activity against methicillin-sensitive Staphylococcus aureus; type: functional
[49] = tested on: Staphylococcus aureus; experiment: Antibacterial activity against methicillin-resistant Staphylococcus aureus by agar dilution method; type: functional; summary of the method: as §1
[50] = tested on: Streptococcus anginosus; experiment: Antibacterial activity against Streptococcus anginosus; type: functional
[51] = tested on: Rattus norvegicus; experiment: Toxicity in female rat assessed as effect on mean corpuscular volume at 100 mg/kg/day, po bid administered for 4 weeks (reference value: 53.72 fL); type: organism-based; design: route oral; conditions: in vivo, 672 h
[52] = tested on: Enterococcus faecium; experiment: Bacteriostatic activity against vancomycin-sensitive Enterococcus faecium; type: functional

CC(=O)NC[C@H]1CN(c2ccc(C(C)=O)cc2)C(=O)O1 [DUP-721]
MIC [1]: 0.5 µg/mL (≈ 1.81 µM)

CC(=O)NC[C@H]1CN(c2ccc(N3CCOCC3)c(F)c2)C(=O)O1 [LINEZOLID]
Activity [2]: 20.52 pg
MIC [3]: 0.06 µg/mL (≈ 0.178 µM)
ED50 [4]: 9 mg/kg
ED50 [5]: 6.3 mg/kg
MIC [6]: 1 µg/mL (≈ 2.96 µM)
Activity [7]: 1.9 ×10⁹ /L
ED50 [8]: 7.8 mg/kg
ED50 [9]: 6 mg/kg
MIC [10]: 1 µg/mL (≈ 2.96 µM)
MIC50 [10]: 1 µg/mL (≈ 2.96 µM)
MIC90 [10]: 1 µg/mL (≈ 2.96 µM)
MIC50 [11]: 1 µg/mL (≈ 2.96 µM)
MIC90 [11]: 1 µg/mL (≈ 2.96 µM)
MIC50 [12]: 0.5 µg/mL (≈ 1.48 µM)
MIC90 [12]: 0.5 µg/mL (≈ 1.48 µM)
ED50 [13]: 8.17 mg/kg
Activity [14]: 5.52 ×10¹² /L
Activity [15]: 112.8 g/L
Activity [16]: 1.64%
ED50 [17]: 9.3 mg/kg
Activity [18]: 86.2%
MIC50 [19]: 1 µg/mL (≈ 2.96 µM)
MIC90 [19]: 1 µg/mL (≈ 2.96 µM)
MIC [20]: 0.5 µg/mL (≈ 1.48 µM)
MIC50 [20]: 0.5 µg/mL (≈ 1.48 µM)
MIC90 [20]: 1 µg/mL (≈ 2.96 µM)
MIC [21]: 1 µg/mL (≈ 2.96 µM)
MIC50 [22]: 0.5 µg/mL (≈ 1.48 µM)
MIC90 [22]: 1 µg/mL (≈ 2.96 µM)
MIC [23]: 0.5 µg/mL (≈ 1.48 µM)
MIC50 [23]: 0.5 µg/mL (≈ 1.48 µM)
MIC90 [23]: 1 µg/mL (≈ 2.96 µM)
MIC [24]: 1 µg/mL (≈ 2.96 µM)
MIC50 [24]: 1 µg/mL (≈ 2.96 µM)
MIC90 [24]: 1 µg/mL (≈ 2.96 µM)
MIC50 [25]: 1 µg/mL (≈ 2.96 µM)
MIC90 [25]: 1 µg/mL (≈ 2.96 µM)
MIC50 [26]: 0.5 µg/mL (≈ 1.48 µM)
MIC90 [26]: 1 µg/mL (≈ 2.96 µM)
ED50 [27]: 5.6 mg/kg
ED50 [28]: 16.8 mg/kg
MIC50 [29]: 0.5 µg/mL (≈ 1.48 µM)
MIC90 [29]: 0.5 µg/mL (≈ 1.48 µM)
MIC50 [30]: 1 µg/mL (≈ 2.96 µM)
MIC90 [30]: 1 µg/mL (≈ 2.96 µM)
IC50 [31]: 24 µM
MIC [32]: > 16 µg/mL
MIC50 [33]: 1 µg/mL (≈ 2.96 µM)
MIC90 [33]: 1 µg/mL (≈ 2.96 µM)
MIC50 [34]: 0.5 µg/mL (≈ 1.48 µM)
MIC90 [34]: 1 µg/mL (≈ 2.96 µM)
Activity [35]: 30.18%
ED50 [36]: 5.9 mg/kg
MIC50 [37]: 0.5 µg/mL (≈ 1.48 µM)
MIC90 [37]: 1 µg/mL (≈ 2.96 µM)
ED50 [38]: 10.2 mg/kg
IC50 [39]: 6.3 µg/mL (≈ 18.7 µM)
MIC50 [40]: 1 µg/mL (≈ 2.96 µM)
MIC90 [40]: 1 µg/mL (≈ 2.96 µM)
ED50 [41]: 8.7 mg/kg
Activity [42]: 487.4 ×10⁹ /L
Activity [43]: 13%
ED50 [44]: 13.4 mg/kg
MIC90 [45]: 8 µg/mL (≈ 23.7 µM)
MIC90 [46]: 2 µg/mL (≈ 5.93 µM)
MIC50 [47]: 0.5 µg/mL (≈ 1.48 µM)
MIC90 [47]: 0.5 µg/mL (≈ 1.48 µM)
MIC50 [48]: 1 µg/mL (≈ 2.96 µM)
MIC90 [48]: 1 µg/mL (≈ 2.96 µM)
MIC50 [49]: 1 µg/mL (≈ 2.96 µM)
MIC90 [49]: 1 µg/mL (≈ 2.96 µM)
MIC50 [50]: 0.5 µg/mL (≈ 1.48 µM)
MIC90 [50]: 1 µg/mL (≈ 2.96 µM)
Activity [51]: 54.74 fL
MIC50 [52]: 1 µg/mL (≈ 2.96 µM)
MIC90 [52]: 1 µg/mL (≈ 2.96 µM)
